From ChEMBL document CHEMBL2021854, “2-Aminopyrimidine based 4-aminoquinoline anti-plasmodial agents. Synthesis, biological activity, structure-activity relationship and mode of action studies” (Eur J Med Chem, 2012)
Converted amounts (≈) assume the structure as drawn.

Columns and labels:
Plasmodium falciparum [1] = experiment: Resistant factor, ratio of IC50 for chloroquine-resistant Plasmodium falciparum K1 to IC50 for chloroquine-sensitive Plasmodium falciparum 3D7; format: functional
Procedure, shortened: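 Resistance factor computed as IC50 against K1 divided by IC50 against 3D7, both from the [3H]hypoxanthine incorporation assay.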

Plasmodium falciparum [2] = experiment: Antiplasmodial activity chloroquine-resistant Plasmodium falciparum K1 infected in human A+ erythrocytes assessed as inhibition of [3H]-hypoxanthine incorporation after 24 hrs by scintillation counting; format: functional, organism-based
[3] = Inhibition of beta-hematin formation assessed as Ferriprotoporphyrin IX biomineralisation at 1 mg/ml after 24 hrs; format: functional
Procedure, shortened: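 Hemin chloride (0.5 mg/ml in DMSO) mixed with 0.5 M sodium acetate buffer pH 4.4 and drug or solvent control, incubated 37 °C for 24 h. Pellet washed with DMSO to remove unreacted hemin, dissolved in 0.1 N NaOH, absorbance read at 405 nm; percent inhibition relative to control. Highest concentration tested 1 mg/ml.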

Plasmodium falciparum [4] = experiment: Antiplasmodial activity chloroquine-sensitive Plasmodium falciparum 3D7 infected in human A+ erythrocytes assessed as inhibition of [3H]-hypoxanthine incorporation after 24 hrs by scintillation counting; format: functional, organism-based
Felid alphaherpesvirus 1 = experiment: Antiviral activity against Feline herpesvirus infected in cat CRFK cells assessed as inhibition of virus-induced cytopathic effect after 4 days by colorimetric formazan-based MTS assay; format: functional, organism-based; details: Felid alphaherpesvirus 1, CRFK, 96 h
[5] = tested on: Feline infectious peritonitis virus; experiment: Antiviral activity against FIPV infected in cat CRFK cells assessed as inhibition of virus-induced cytopathic effect after 4 days by colorimetric formazan-based MTS assay; format: functional, cell-based; details: Alphacoronavirus 1, CRFK, 96 h
[6] = Cytotoxicity against cat CRFK cells assessed as cell viability by colorimetric formazan-based MTS assay; design: species or system Felis catus; details: CRFK cells
[7] = tested on: Vesicular stomatitis virus; experiment: Antiviral activity against Vesicular stomatitis virus infected in HEL cells assessed as inhibition of virus-induced cytopathogenicity after 4 days; format: functional, organism-based; details: 96 h
Procedure, shortened: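 Confluent HEL or HeLa monolayers infected with 100 CCID50 of virus in the presence of varying compound concentrations.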

HeLa = experiment: Cytotoxicity against human HeLa cells assessed as cell viability by colorimetric formazan-based MTS assay
[8] = Cytotoxicity against human HEL cells assessed as minimum compound concentration required to causes microscopically detectable alteration of normal cell morphology; format: cell-based
Procedure, shortened: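 Confluent, non-proliferating cell cultures were exposed to the compounds. The endpoint was the minimum concentration producing a microscopically detectable alteration of normal cell morphology.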

Compound	Ratio IC50 (Plasmodium falciparum [1])	IC50 (Plasmodium falciparum [2]) [µM]	inhibition [3] [%]	IC50 (Plasmodium falciparum [4]) [µM]	EC50 (Felid alphaherpesvirus 1) [µg/mL]	EC50 [5] [µg/mL]	CC50 [6] [µg/mL]	EC50 [7] [µM]	CC50 (HeLa) [µM]	MCC [8] [µM]
CCOC(=O)c1c(C)nc(NCCCCCCCNc2ccnc3cc(Cl)ccc23)nc1-c1ccccc1	0.544	0.618	89	1.13	–	–	–	–	–	–
N[C@H]1C(C(=O)O)=CC=C[C@@H]1O	–	–	–	–	5.2 (≈ 33.5 µM)	8.1 (≈ 52.2 µM)	> 100	–	–	–
Nc1nc2c(ncn2COCCO)c(=O)[nH]1 [ACYCLOVIR]	–	–	–	–	–	–	–	> 250	541	> 250
CCOC(=O)c1c(C)nc(Nc2ccc(Nc3ccnc4cc(Cl)ccc34)cc2)nc1-c1ccccc1	9.6	6.19	100	0.644	–	–	–	–	–	–
CCOC(=O)c1c(C)nc(Nc2ccccc2Nc2ccnc3cc(Cl)ccc23)nc1-c1ccccc1	1.842	27.3	53	14.8	–	–	–	–	–	–
CC(=O)N[C@H]1[C@@H](OP(=O)(O)OP(=O)(O)OC[C@H]2O[C@@H](n3ccc(=O)[nH]c3=O)[C@H](O)[C@@H]2O)O[C@H](CO)[C@@H](O)[C@@H]1O[C@@](C)(OP(=O)(O)O)C(=O)O	–	–	–	–	0.8 (≈ 1.03 µM)	1.5 (≈ 1.93 µM)	15.8 (≈ 20.4 µM)	–	–	–
